Source: ChEMBL document CHEMBL1131566, “(E)-3-(2-(N-phenylcarbamoyl)vinyl)pyrrole-2-carboxylic acid derivatives. A novel class of glycine site antagonists” (J Med Chem, 1998)

Experiments:
[1] = biological target: T1, Glutamate receptor ionotropic, NMDA 1 (Rattus norvegicus, UniProt P35439); assay: (§1) Inhibition of binding of [3H]glycine to N-methyl-D-aspartate glutamate receptor 1 from crude synaptic membranes prepared from adult rat cerebral cortex.; assay type: tissue-based
Method in brief: (§2)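 Crude synaptic membranes from adult rat cerebral cortex are incubated 20 min at 4 °C in 50 mM Tris/citrate pH 7.10 with 20 nM [³H]glycine. Compounds come from 5 mM DMSO stocks, seven concentrations (0.1 nM to 100 μM) in duplicate, with a reference control. Ki is fitted by nonlinear curve fitting from ≥6-point curves, geometric mean of ≥3 experiments. Displacement at 100 μM is given as %SB.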

[2] = biological target: T1, Glutamate receptor ionotropic, NMDA 1; assay: as §1; assay type: tissue-based; remark: listed apart in the source
[3] = biological target: T2, Glutamate receptor ionotropic, AMPA (Rattus norvegicus, UniProt P19490+P19491+P19492+P19493); assay: (§3) Displacement of the [3H]AMPA binding to Ionotropic glutamate receptor AMPA at 100 uM represented by the percent of specific binding(%SB); assay type: protein-complex assay
Method in brief: (§4)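 Rat cortical membrane binding, inhibition of [³H]CPP (NMDA glutamate site), [³H]AMPA or [³H]kainic acid. Compounds come from 5 mM DMSO stocks and are tested in duplicate at five concentrations (10 nM to 100 μM); a reference compound is included as control. Displacement at 100 μM is given as % specific binding.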

[4] = biological target: Glutamate receptor ionotropic, NMDA 1 (Rattus norvegicus) (UniProt P35439); assay: Displacement of [3H]glycine binding to N-methyl-D-aspartate glutamate receptor 1 at 100 uM represented by the percent of specific binding(%SB); method in brief: as §2
[5] = biological target: T3, Glutamate NMDA receptor (Rattus norvegicus) (UniProt P35439+Q00959+Q00960+Q00961+Q62645+Q8VHN2+Q9R1M7); assay: Displacement of the ligand in the N-methyl-D-aspartate glutamate receptor at 100 uM represented by the percent of specific binding(%SB); assay type: protein-complex assay
[6] = biological target: Glutamate receptor ionotropic, kainate; assay: Inhibition of binding of [3H]-kainic acid to Ionotropic glutamate receptor kainate in crude synaptic membranes prepared from adult rat cerebral cortex.; assay type: cell membranes; method in brief: as §4
[7] = biological target: Glutamate NMDA receptor; assay: Compound was evaluated for its ability ot displace [3H]CPP binding to N-methyl-D-aspartate glutamate receptor; assay type: protein-complex assay; method in brief: as §4
[8] = biological target: Glutamate receptor ionotropic, kainate (Rattus norvegicus) (UniProt P22756+Q01812+P42260+P42264+Q63273); assay: Displacement of [3H]-kainic acid in the Ionotropic glutamate receptor kainate at 100 uM represented by the percent of specific binding (%SB); assay type: protein-complex assay; method in brief: as §4
[9] = biological target: T4, Glutamate receptor ionotropic, AMPA (Rattus norvegicus) (UniProt P19491+P19492+P19493+P19490); assay: Displacement of the ligand in the Ionotropic glutamate receptor AMPA site at 100 uM represented by the percent of specific binding(%SB); assay type: protein-complex assay; method in brief: as §4
[10] = biological target: Glutamate receptor ionotropic, NMDA 1 (Rattus norvegicus) (UniProt P35439); assay: as §1; assay type: tissue-based; method in brief: as §2
[11] = biological target: Glutamate receptor ionotropic, NMDA 1 (Rattus norvegicus) (UniProt P35439); assay: Compound was evaluated for its ability to displace [3H]-TCP binding to N-methyl-D-aspartate glutamate receptor 1. alpha value 0 indicates full antagonist.
Method in brief: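 [³H]TCP binding runs 2 h at 30 °C in Tris/5mM HCl pH 7.7 with 1 μM glutamic acid. Nonspecific binding is defined with 30 μM (+)-MK801. Glycine concentration-response curves are run in the presence of increasing test-compound concentrations to derive α.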

[12] = biological target: T4, Glutamate receptor ionotropic, AMPA (Rattus norvegicus); assay: as §3; assay type: protein-complex assay; method in brief: as §4
[13] = biological target: T2, Glutamate receptor ionotropic, AMPA; assay: Inhibition of binding of [3H]AMPA to Ionotropic glutamate receptor AMPA; assay type: protein-complex assay; method in brief: as §4
[14] = Compound was evaluated for its ability ot displace [3H]CPP binding to NMDA receptor/glutamate site; method in brief: as §4
[15] = Displacement of the [3H]CPP binding to NMDA receptor/glutamate site at 100 uM represented by the percent of specific binding(%SB); method in brief: as §4
[16] = biological target: Glutamate receptor ionotropic, kainate; assay: Inhibition of binding of [3H]-kainic acid to Ionotropic glutamate receptor kainate; assay type: protein-complex assay; method in brief: as §4
[17] = biological target: T3, Glutamate NMDA receptor (Rattus norvegicus); assay: Displacement of the [3H]CPP binding to N-methyl-D-aspartate glutamate receptor at 100 uM represented by the percent of specific binding(%SB); assay type: protein-complex assay; method in brief: as §4

For Cc1c(/C=C/C(=O)Nc2ccccc2)c(C(=O)O)n(C)c1C, the Ki [1] was > 100000 nM.

O=C(/C=C/c1c(C(=O)O)[nH]c(I)c1I)Nc1ccccc1 gave a Ki [1] of 35.5 nM.

For Cc1[nH]c(C(=O)O)c(/C=C/C(=O)Nc2ccccc2)c1I, the Ki [1] was 42.7 nM.

CCc1[nH]c(C(=O)O)c(/C=C/C(=O)Nc2ccccc2)c1C gave a Ki [1] of 776 nM.

For O=C(/C=C/c1cc(-c2ccccc2)[nH]c1C(=O)O)Nc1ccccc1, the Ki [1] was > 100000 nM.

Compound Cc1[nH]c(C(=O)O)c(/C=C/C(=O)Nc2ccccc2)c1OCc1ccccc1 has a Ki [1] of 4790 nM.

Compound O=C(/C=C/c1c(C(=O)O)[nH]c2c1CCC2)Nc1ccccc1 has a Ki [1] of 1150 nM.

Compound Cc1cc(/C=C/C(=O)Nc2ccccc2)c(C(=O)O)[nH]1 has a Ki [1] of 63100 nM.

With Cc1[nH]c(C(=O)O)c(/C=C/C(=O)Nc2ccccc2)c1Cl the Ki [1] was 316 nM.

In the case of CC(=O)c1c(C)[nH]c(C(=O)O)c1/C=C/C(=O)Nc1ccccc1, the Ki [1] is reported as 5750 nM.

For O=C(Nc1ccccc1)N[C@H]1C[C@H](C(=O)O)Nc2cc(Cl)cc(Cl)c21, the IC50 [2] was 7.8 nM.

In the case of O=C(/C=C/c1c(-c2ccccc2)c[nH]c1C(=O)O)Nc1ccccc1, the Ki [1] is reported as > 100000 nM.

Cc1[nH]c(C(=O)O)c(/C=C/C(=O)Nc2ccccc2)c1C(C)C showed a Ki [1] of 398 nM.

O=C(O)c1cc(O)c2c(I)cc(Cl)cc2n1 showed an IC50 [2] of 32 nM.

For Cc1[nH]c(C(=O)O)c(/C=C/C(=O)Nc2ccccc2)c1Br, the IC50 [3] was > 100000 nM, the SB [4] was 100% and the SB [5] was 0%. For the same compound, the Log Ki [6] was > -4, the Log Ki [7] was > -4 and the SB [8] was 0%. For the same compound, the SB [9] was 11% and the Ki [1] was 57.5 nM.

For Cc1c(C(C)C)[nH]c(C(=O)O)c1/C=C/C(=O)Nc1ccccc1, the Ki [1] was 6170 nM.

For O=C(/C=C/c1c(C(=O)O)[nH]c2cc(Cl)cc(Cl)c12)Nc1ccccc1, the SB [10] was 100% and the Alpha [11] was 0.

For Cc1[nH]c(C(=O)O)c(/C=C/C(=O)Nc2ccccc2)c1-c1ccccc1, the Ki [1] was > 100000 nM.

In the case of O=C(O)CCc1c(C(=O)O)[nH]c2cc(Cl)cc(Cl)c12, the IC50 [2] is reported as 140 nM.

Work on O=C(/C=C/c1c(C(=O)O)[nH]c2c1CCCC2)Nc1ccccc1 yielded a Ki [1] of 617 nM.

With Cc1ccc2c(O)cc(=O)c(=O)[nH]c2c1 the Kb [10] was 470 nM.

In the case of O=C(/C=C/c1cc[nH]c1C(=O)O)Nc1ccccc1, the Ki [1] is reported as > 100000 nM.

With CCc1c(C)[nH]c(C(=O)O)c1/C=C/C(=O)Nc1ccccc1 the Ki [1] was 832 nM.

In the case of O=C(/C=C/c1c(C(=O)O)[nH]c(Br)c1Br)Nc1ccccc1, the SB [12] is reported as 10%, the IC50 [13] is reported as > 100000 nM and the SB [4] is reported as 100%. For the same compound, the Log Ki [14] was > -4, the SB [8] was 5% and the Ki [1] was 11.2 nM. The SB [15] was 0% and the Log Ki [16] was > -4.

In the case of Cc1c(-c2ccccc2)[nH]c(C(=O)O)c1/C=C/C(=O)Nc1ccccc1, the Ki [1] is reported as > 100000 nM.

With Cc1[nH]c(C(=O)O)c(/C=C/C(=O)Nc2ccccc2)c1C the SB [12] was 0%, the IC50 [13] was > 100000 nM and the SB [4] was 100%. For the same compound, the Alpha [11] was 0, the Log Ki [7] was > -4 and the SB [8] was 9%. For the same compound, the SB [17] was 0%, the Ki [1] was 200 nM and the Log Ki [16] was > -4.

Work on CCOc1c(C)[nH]c(C(=O)O)c1/C=C/C(=O)Nc1ccccc1 yielded a Ki [1] of 6760 nM.

In the case of O=C(/C=C/c1c(C(=O)O)[nH]c(-c2ccccc2)c1Br)Nc1ccccc1, the Ki [1] is reported as > 100000 nM.

In the case of Cc1c(-c2ccc(Cl)cc2Cl)[nH]c(C(=O)O)c1/C=C/C(=O)Nc1ccccc1, the Ki [1] is reported as > 100000 nM.

For O=C(/C=C/c1c(C(=O)O)[nH]c(-c2ccccc2)c1-c1ccccc1)Nc1ccccc1, the Ki [1] was > 100000 nM.

O=C(/C=C/c1c(Br)c[nH]c1C(=O)O)Nc1ccccc1 showed a Ki [1] of 3310 nM.

Compound Oc1ccc(-c2c(O)nc3cc(Cl)cc(Cl)c3c2O)cc1 has an IC50 [2] of 13 nM.
